High-throughput results from PubChem BioAssay.
The list is not random: actives were taken first. Their share in the collection is about 4.2%.
CHO parental Ca = signal in parental CHO cells, OX1R antagonist counter-screen; inhibition, % at 5.6 µM; parental CHO-K1, ATP-induced calcium, Fluo-8 fluorescence; actives 0.63% (n = 330,000); AID 463079;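 active = inhibition above that plate's mean sample inhibition plus 3 SD, cut at about 26% in these data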;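 also: 0% = ATP-challenged DMSO wells and 100% = DMSO wells without ATP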
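Measured by: calcium-sensitive Fluo-8 fluorescence / Test system: CHO parental line / Controls: ATP-challenged DMSO wells low, unchallenged DMSO wells high / Measure: % inhibition / Compound: single nominal dose of 5.6 µM per compound / Replicates: single well per compound, no replicates / Reagent: ATP as calcium-mobilizing challenge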
GalR3 antagonist = blocks the human galanin receptor 3; HEK293 GalR3-CNG cAMP membrane potential fluorescence; galR3 body fused to GalR1 C-terminus; inhibition, % at 3 µM; actives 0.44% (n = 360,000); AID 651719;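 active = inhibition above the screen-wide average plus 3 SD, cut at about 13% in these data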;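 also: forskolin and galanin both at EC90 stimulate the cells; cAMP rise reported by CNG channel membrane potential dye signal; 0% = forskolin plus galanin with DMSO and 100% = forskolin alone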
OX1R antag-1 = blocks the human orexin 1 receptor. O43613. OX1R-expressing cells, FRET antagonist read-out. inhibition, % at 6.6 µM. actives 1.8% (n = 330,000). AID 485270; in the data active = inhibition mostly above about 38%, no sharp cut-off; inactive = mostly below about 40%;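 also: 0% = agonist challenge alone and 100% = reference antagonist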
Target sequence (O43613 whole entry, looked up): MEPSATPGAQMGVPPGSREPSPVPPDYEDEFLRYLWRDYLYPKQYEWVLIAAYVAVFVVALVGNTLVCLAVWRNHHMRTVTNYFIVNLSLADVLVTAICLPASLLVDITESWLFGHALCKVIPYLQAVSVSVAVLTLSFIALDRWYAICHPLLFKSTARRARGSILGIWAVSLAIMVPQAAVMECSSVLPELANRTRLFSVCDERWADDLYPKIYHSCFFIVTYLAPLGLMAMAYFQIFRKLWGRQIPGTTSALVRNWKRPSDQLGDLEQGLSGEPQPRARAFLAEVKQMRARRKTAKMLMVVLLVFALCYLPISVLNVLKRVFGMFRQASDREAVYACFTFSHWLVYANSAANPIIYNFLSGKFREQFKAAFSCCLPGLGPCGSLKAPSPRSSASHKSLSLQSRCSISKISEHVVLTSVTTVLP
OX1R antag-2 = human HCRTR1 antagonism | O43613 | CHO/OX1R cells, Fluo-8 calcium fluorescence, orexin A | actives 0.43% (n = 330,000) | inhibition, % at 5 µM;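 active = inhibition above its plate's threshold, mean inhibition of all tested compounds on the plate plus 3 SD, cut at about 37% in these data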;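 also: 0% = orexin A challenge wells and 100% = SB-334867-A antagonist wells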
TAAR1 antag = human TAAR1 antagonism. CHO RD-HGA16 TAAR1, Fluo-8 calcium fluorescence, antagonist. inhibition, % at 3 µM. actives 1.5% (n = 360,000). AID 624466;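 active = inhibition above a per-plate cutoff, the mean inhibition of test compounds on that plate plus 3 SD, cut at about 49% in these data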;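 also: 0% = DMSO plus EC80 beta-PEA response and 100% = DMSO alone without agonist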
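Test system: CHO RD-HGA16 cells bearing hTAAR1 | Reagent: β-PEA, EC80 | Compound dosing: 3 µM, single point | Schedule: Dye loading 75 min at 37 °C, then 30 min room temperature | Signal: Calcium fluorescence with Fluo-8 | Evaluation: Percent inhibition of PEA-evoked calcium signal, max/basal emission ratio | Control set: DMSO-only wells and EC80 β-PEA-stimulated wells | Repeats: Singlicate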
TAAR1 agonist = human TAAR1 agonism; Q96RJ0; CHO RD-HGA16 TAAR1, Fluo-8 calcium fluorescence; vehicle wells 0%, saturating PEA agonist 100%; activation, % at 3 µM; actives 0.99% (n = 360,000); AID 624467;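 active = activation above the mean activation of all test compounds in the run plus 3 SD, cut at about 38% in these data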
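test system = CHO RD-HGA16 cells carrying human TAAR1 plus Gα16 | schedule = 17-24 h seeding, 75 min 37 °C dye, 30 min RT | compound dosing = 3 µM single concentration | control set = DMSO and PEA EC100 | replicates = n 1 | signal = Fluo-8 fluorescence, 5 s baseline then 140 s kinetic read | measure = percent activation vs PEA EC100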
* hit, by the source's call; · = no result given.

SMILES	CHO parental Ca	GalR3 antagonist	OX1R antag-1	OX1R antag-2	TAAR1 antag	TAAR1 agonist
Cc1cc(/C=N/n2cnnc2)c(C)n1-c1ccc(OCc2ccc(Cl)cc2Cl)cc1	44.9*	·	50.1	52.9*	·	·
N#CC(C#N)=C1C=C2C=C(N3CCCCCC3)CCC2CC1 (stereo unspecified)	·	-2.0	·	·	104.4*	956.7*
CN(C)CCNC(=O)c1coc(=O)c(Br)c1	-11.6	-1.6	37.5	-2.4	15.0	1.0
Cc1cc(N/N=C/c2ccc(Cl)cc2)nc(NCc2ccccc2)n1	-24.3	-5.2	12.6	-44.2	33.6	40.2*
COc1cc(C(=O)NNC(=S)NC(=O)c2ccc3c(c2)OCO3)cc(OC)c1OC	-13.0	-2.1	17.2	-33.3	-29.7	43.6*
CC1(C(=O)NS(=O)(=O)c2cccc(F)c2)CCN1C(=O)c1ccccc1 (stereo unspecified)	·	-0.9	·	·	-9.0	-0.1
O=[N+]([O-])c1cc(S(=O)(=O)Nc2cccc(C(F)(F)F)c2)ccc1-n1nnc2ccccc21	42.8*	-2.7	88.0*	44.5*	8.9	4.2
Cc1ccc(C(=O)N2CC(C)OC(C)C2)cc1[N+](=O)[O-] (stereo unspecified)	-10.5	-3.7	20.5	-6.6	0.2	2.6
O=C(NCC(c1ccco1)N1CCCCC1)c1ccc2c(c1)S(=O)(=O)c1ccccc1C2=O (stereo unspecified)	-27.5	-6.3	62.6*	-43.9	-3.0	1.3
COc1ccccc1NC(=S)NCCc1ccccc1	-17.4	-3.5	14.2	-11.6	-0.4	40.2*
CCc1cccc(CC)c1N1C(=O)C2=C(SCCCS2)C1=O	·	-4.5	·	·	47.4	40.1*
COCC1CCN(C(=O)c2cc(COc3ccccc3SC)on2)C1 (stereo unspecified)	-17.6	0.2	19.6	-27.4	-29.8	0.7
O=C(Cn1nc(C(=O)O)c2ccccc2c1=O)Nc1cccc(S(=O)(=O)N2CCCCCC2)c1	32.5*	-7.2	32.1	42.6*	41.4	10.1
COc1cc(-c2coc3c(C(=O)NCc4ccc(N(C)C)cc4)cccc23)ccc1O	·	-2.8	·	·	20.4	0.4
COc1ccccc1CN(Cc1cc2cc3c(cc2[nH]c1=O)OCCO3)Cc1nnnn1Cc1ccco1	-10.0	-2.8	28.8	-15.8	-2.4	10.8
CC(=O)/C=C1\N(C)c2ccc(C)cc2C1(C)C	38.1*	0.4	22.3	6.3	-1.0	-1.5
CC(=O)c1sc(Nc2ccccn2)nc1C	-4.2	-3.6	73.4*	6.7	-6.6	16.8
O=C1N[C@@H](Cc2ccccc2)COC(=O)[C@@H](Cc2ccc(F)cc2)C/C=C\C[C@@H]1CC(=O)N(CCO)Cc1ccccc1	-3.9	1.2	23.7	33.9	54.4*	27.6
CC1CCN(C(CNS(=O)(=O)c2ccccc2)c2ccccc2)CC1 (stereo unspecified)	-26.3	-7.3	2.1	-34.6	-28.4	2.9
COc1cc(NC(=O)c2cc(Br)cc(C)c2OC)ccc1NC(=O)C(C)C	-16.5	-5.5	7.4	-22.2	-2.3	4.4
Cc1cc(C)cc(N(C(=O)Cc2cccs2)C(C(=O)NC2CCCCC2)c2ccccn2)c1 (stereo unspecified)	-16.8	-3.5	64.9*	-5.7	-13.2	4.0
O=C(/C=C/c1ccc(OCCCF)cc1)Nc1ccnc(-c2cccnc2)n1	-5.0	-6.7	27.6	-14.9	54.9*	19.1
NC(=O)COc1cc2oc(=O)c3c(c2cc1Cl)CCCC3	-7.3	-10.1	12.6	-2.4	9.7	4.2
COc1ccc(CCNC(=O)CSc2ccc(-c3cccs3)nn2)cc1	-11.8	-0.7	40.9*	-0.1	-12.0	0.6
Cc1ccc(CNC(=O)CSc2ccc(-c3cccs3)nn2)cc1	-21.6	-1.1	50.7*	-0.1	10.2	-2.2
SMILES	CHO parental Ca	GalR3 antagonist	OX1R antag-1	OX1R antag-2	TAAR1 antag	TAAR1 agonist
CC(=O)Nc1ccc(S(=O)(=O)NC2=C(N3CCN(C)CC3)C(=O)c3ccccc3C2=O)cc1	-8.2	-1.0	68.4*	-7.2	-11.5	1.6
Cc1cccc(Cn2cnc3c(nnn3Cc3ccccc3F)c2=O)c1	-1.4	-6.3	2.9	16.8	60.3*	18.1
Nc1c(-c2ccccc2)nc(Cl)nc1-c1ccccc1	-7.9	-5.4	14.3	-5.9	-0.6	-1.6
Cc1cnn(C(=S)NCc2ccc(Cl)cc2)c1	-3.4	1.6	6.0	1.4	3.9	9.1
COc1ccc(CNc2ncccc2[N+](=O)[O-])cc1	-6.7	-10.4	14.4	-17.9	-29.8	3.6
COCCNC(=O)COC(=O)/C=C/c1cnc2ccccc2n1	0.6	-7.0	48.3*	-3.2	2.8	12.9
